According to publication PMC4263960 (Pediatric blood & cancer, 2013):

Assays:
[1] = tested on: BT-28 medulloblastoma xenograft; assay: PPTP in vivo xenograft testing, BT-28; design: species or system mice
[2] = tested on: BT-12 cell line; assay: DIMSCAN in vitro cytotoxicity testing, BT-12; format: cell-based
Outline: (§1)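 Test compound incubated with cells of a 24-line pediatric cancer panel for 96 h at 0.1 nM to 1 μM, then assessed by DIMSCAN. Relative IC50 (rIC50) derived per line. Panel comparison value is the panel rIC50 divided by the rIC50 of each cell line.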

[3] = tested on: COG-LL-317 cell line; assay: DIMSCAN in vitro cytotoxicity testing, COG-LL-317; format: cell-based
Outline: as §1

[4] = tested on: CHLA-10 cell line; assay: DIMSCAN in vitro cytotoxicity testing, CHLA-10; format: cell-based
Outline: as §1

[5] = tested on: ALL-31 tertiary T-cell ALL xenograft; assay: PPTP in vivo xenograft testing, ALL-31; design: species or system mice
[6] = tested on: RS4;11 cell line; assay: DIMSCAN in vitro cytotoxicity testing, RS4; format: cell-based
Outline: as §1

[7] = tested on: Rh36 EMB rhabdomyosarcoma xenograft; assay: PPTP in vivo xenograft testing, Rh36; design: species or system mice
[8] = tested on: OS-9 osteosarcoma xenograft; assay: PPTP in vivo xenograft testing, OS-9; design: species or system mice
[9] = tested on: Rh18 cell line; assay: DIMSCAN in vitro cytotoxicity testing, Rh18; format: cell-based
Outline: as §1

[10] = Human pharmacokinetics of eribulin; format: in vivo, humans; conditions: plasma, intravenous, 1.4 mg/m2
[11] = tested on: Rh18 EMB rhabdomyosarcoma xenograft; assay: PPTP in vivo xenograft testing, Rh18; design: species or system mice
[12] = tested on: SK-NEP-1 Ewing xenograft; assay: PPTP in vivo xenograft testing, SK-NEP-1; design: species or system mice
[13] = 1 mg/kg IP Q4Dx3 repeated at Day 21

For C=C1C[C@@H]2CC[C@@]34C[C@H]5O[C@H]6[C@@H](O3)[C@H]3O[C@H](CC[C@@H]3O[C@H]6[C@H]5O4)CC(=O)C[C@@H]3[C@@H](OC)[C@@H](C[C@H](O)CN)O[C@H]3C[C@H]3O[C@@H](CC[C@@H]1O2)C[C@@H](C)C3=C [Eribulin], the Response activity ([1]; 1 mg/kg IP) was “Int (intermediate activity by a score of ≥2 but <6)”, the T/C volume activity ([1]; 1 mg/kg IP) was “Int (Intermediate activity = T/C ≤0.45 but >0.15)” and the “EFS T/C” value [1, 13] was >3.3. The “Median final RTV (CD45%)” value [1, 13] was 0.7, the “Tumor volume T/C” value ([1]; 1 mg/kg IP, Day 21 or earlier) was 0.44 and the “Panel rIC50/Line rIC50” value ([2]; BT-12) was 1.83. For the same molecule, the Relative in/out% ([2]; BT-12) was −74%, the “Ymin % (observed)” value ([2]; BT-12) was 2.12% and the IC50 ([2]; Homo sapiens, BT-12, 96 h, read-out: rIC50) was 0.15 nM. For the same molecule, the IC50 ([3]; 96 h, read-out: rIC50) was < 0.1 nM, the “Panel rIC50/Line rIC50” value ([3]; COG-LL-317) was >2.74 and the Relative in/out% ([3]; COG-LL-317) was −99%. For the same molecule, the “Ymin % (observed)” value ([3]; COG-LL-317) was 0.03%, the IC50 ([4]; 96 h, read-out: rIC50) was 0.11 nM and the “Panel rIC50/Line rIC50” value ([4]; CHLA-10) was 2.58. The Relative in/out% ([4]; CHLA-10) was −28%, the “Ymin % (observed)” value ([4]; CHLA-10) was 4.54% and the EFS activity ([5]; 1.5 mg/kg IP) was “Int (Intermediate activity = criteria (a) and (b) above, but not having a net reduction in median tumor volume for treated animals at the end of the study)”. The Response activity ([5]; 1.5 mg/kg IP) was “High (A high level of activity is indicated by a score of 6 or more)”, the “EFS T/C” value ([5]; 1.5 mg/kg IP Q4Dx3 repeated at Day 21) was >3.7 and the “Median final RTV (CD45%)” value ([5]; CD45%, 1.5 mg/kg IP) was 12.9%. The IC50 ([6]; Homo sapiens, RS4-11, 96 h, read-out: rIC50) was < 0.1 nM, the “Panel rIC50/Line rIC50” value ([6]; RS4;11) was >2.74 and the Relative in/out% ([6]; RS4;11) was −99%. For the same molecule, the “Ymin % (observed)” value ([6]; RS4;11) was 0.22%, the EFS activity ([7]; 1 mg/kg IP) was “High (High activity requires: (a) an EFS T/C >2; (b) a significant difference in EFS distributions, and (c) a net reduction in median tumor volume for animals in the treated group at the end of treatment as compared to at treatment initiation)” and the Response activity ([7]; 1 mg/kg IP) was “High (A high level of activity is indicated by a score of 6 or more)”. For the same molecule, the T/C volume activity ([7]; 1 mg/kg IP) was “High (High activity = T/C ≤0.15)”, the “EFS T/C” value [7, 13] was >6.3 and the “Median final RTV (CD45%)” value [7, 13] was 0.0. The “Tumor volume T/C” value ([7]; 1 mg/kg IP, Day 21 or earlier) was 0.10, the EFS activity ([8]; 1 mg/kg IP) was “Low (Low activity = EFS T/C <2)” and the Response activity ([8]; 1 mg/kg IP) was “Low (low activity by a score of <2)”. The T/C volume activity ([8]; 1 mg/kg IP) was “Low (Low activity = T/C >0.45)”, the “EFS T/C” value [8, 13] was 1.4 and the “Median final RTV (CD45%)” value [8, 13] was >4. For the same molecule, the Time to event [8, 13] was 26.3, the “Tumor volume T/C” value ([8]; 1 mg/kg IP, Day 21 or earlier) was 0.61 and the IC50 ([9]; Homo sapiens, Rh18, 96 h, read-out: rIC50) was 0.83 nM. The “Panel rIC50/Line rIC50” value ([9]; Rh18) was 0.33, the Relative in/out% ([9]; Rh18) was −53% and the “Ymin % (observed)” value ([9]; Rh18) was 20.92%. The AUC [10] was 1580 ng·h/mL, the EFS activity ([11]; 1 mg/kg IP) was “Int (Intermediate activity = criteria (a) and (b) above, but not having a net reduction in median tumor volume for treated animals at the end of the study)” and the Response activity ([11]; 1 mg/kg IP) was “Int (intermediate activity by a score of ≥2 but <6)”. For the same molecule, the T/C volume activity ([11]; 1 mg/kg IP) was “Low (Low activity = T/C >0.45)”, the “EFS T/C” value [11, 13] was >3.2 and the “Median final RTV (CD45%)” value [11, 13] was 1.8. For the same molecule, the “Tumor volume T/C” value ([11]; 1 mg/kg IP, Day 21 or earlier) was 0.76, the EFS activity ([12]; 1 mg/kg IP) was “High (High activity requires: (a) an EFS T/C >2; (b) a significant difference in EFS distributions, and (c) a net reduction in median tumor volume for animals in the treated group at the end of treatment as compared to at treatment initiation)” and the Response activity ([12]; 1 mg/kg IP) was “High (A high level of activity is indicated by a score of 6 or more)”. For the same molecule, the T/C volume activity ([12]; 1 mg/kg IP) was “High (High activity = T/C ≤0.15)”, the “EFS T/C” value [12, 13] was >4.3 and the “Median final RTV (CD45%)” value [12, 13] was 0.0. The “Tumor volume T/C” value ([12]; 1 mg/kg IP, Day 21 or earlier) was 0.00.
